Screens: PubChem, several laboratories
Most compounds without a hit are left out; they make up all but 1.5% or so of the library.
Platelet DG rel: modulates dense granule release in human platelets | hit rate 0.22% among 300,000 | inhibition, %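 (compounds screened at 7.5 µM in platelet-rich plasma)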 | human platelet-rich plasma, SFLLRN dense granule ATP release, luminescence;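 active means mean replicate score, as percent of positive control, at or above 50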
VLA-4 inh: inhibition in a human VLA-4 binding assay; hit rate 0.2% among 330,000; inhibition, % (about 7 µM as worked out from the volumes in the protocol); VLA-4 expressing cells, ligand binding flow cytometry; AID 2557; in the data active means inhibition above about 50%
Target sequence (P13612 whole entry, looked up): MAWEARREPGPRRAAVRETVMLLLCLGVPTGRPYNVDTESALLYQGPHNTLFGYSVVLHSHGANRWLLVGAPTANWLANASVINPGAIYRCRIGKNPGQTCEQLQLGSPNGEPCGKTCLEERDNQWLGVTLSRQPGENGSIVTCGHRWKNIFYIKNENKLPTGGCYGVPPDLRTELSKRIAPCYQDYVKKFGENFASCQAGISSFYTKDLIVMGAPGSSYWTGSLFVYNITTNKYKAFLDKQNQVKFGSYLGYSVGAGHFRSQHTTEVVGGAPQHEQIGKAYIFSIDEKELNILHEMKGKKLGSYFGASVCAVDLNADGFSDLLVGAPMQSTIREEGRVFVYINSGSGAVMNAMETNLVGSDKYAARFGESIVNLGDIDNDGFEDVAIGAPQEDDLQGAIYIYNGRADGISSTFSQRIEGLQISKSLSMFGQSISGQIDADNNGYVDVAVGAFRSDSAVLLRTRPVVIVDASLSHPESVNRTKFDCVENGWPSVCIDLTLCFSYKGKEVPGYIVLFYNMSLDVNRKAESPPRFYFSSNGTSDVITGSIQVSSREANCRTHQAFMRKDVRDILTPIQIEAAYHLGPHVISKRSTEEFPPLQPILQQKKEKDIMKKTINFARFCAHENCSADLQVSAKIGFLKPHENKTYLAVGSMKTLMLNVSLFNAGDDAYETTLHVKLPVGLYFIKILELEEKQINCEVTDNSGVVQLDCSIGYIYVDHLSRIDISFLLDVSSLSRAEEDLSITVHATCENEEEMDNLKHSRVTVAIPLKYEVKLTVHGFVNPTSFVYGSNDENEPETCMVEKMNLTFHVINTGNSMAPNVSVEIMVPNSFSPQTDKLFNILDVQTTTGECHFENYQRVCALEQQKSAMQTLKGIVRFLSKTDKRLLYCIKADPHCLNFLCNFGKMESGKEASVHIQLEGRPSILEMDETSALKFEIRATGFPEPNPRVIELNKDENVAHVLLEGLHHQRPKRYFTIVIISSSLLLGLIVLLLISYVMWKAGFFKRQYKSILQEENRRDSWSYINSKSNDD
SENP1 inh: blocks the human SENP1 SUMO protease catalytic domain. hit rate 0.21% among 360,000. Q9P0U3. AID 624204. recombinant SENP1 catalytic domain, CyPet-SUMO1-YPet FRET cleavage. inhibition, % at 10 µM;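 active means inhibition at least 30% at 10 µM, raw YFP signal under a set limit, fluorescence ratio 0.5 to 1.5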
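Controls: no-enzyme wells low, DMSO-plus-enzyme wells high control. Test system: human recombinant His6-tagged SENP1 catalytic domain enzyme. Reagent: SFCypet-SUMO1-SFYpet FRET protein substrate, 25 nM final. Doses: one dose per compound, 10 µM, 0.5% DMSO. Detection: FRET, CFP and YFP emission. Timing: 50 min reaction at room temperature.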
Myeloid diff MLP: myeloid differentiation induction; ER-HoxA9 myeloid progenitors, lysozyme-GFP differentiation, flow cytometry; AID 624256; calls only at 10 µM; hit rate 1% among 360,000;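 active means normalized GFP-positive differentiation at or above the plate's own cutoff, the solvent-only control mean plus 3 SD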;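 further: cells exposed to compound for four days before flow analysis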
Myeloid diff: myeloid differentiation induction. AID 651706. shares compounds with Myeloid diff MLP. hit rate 2% among 2,300. ER-HoxA9 myeloid progenitors, GFP/Mac1 double-positive flow. calls only;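 active means share of green or green-and-red cells above 9 and 9% in run 1 or 4 and 3% in run 2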
GFP autofluor: counter-screen for myeloid differentiation promoters: compound fluorescence. shares compounds with Myeloid diff MLP. ER-HoxA9 myeloid progenitors, no estrogen, GFP autofluorescence flow cytometry; vehicle wells 0%, positive control 100%. hit rate 7.4% among 2,300. fluorescence response, % (no concentration beside the values);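 active means over 5% cells positive for green fluorescent reporter, or over 2% positive for both it and APC stain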
Hits are given with their value; n = inactive; u = inconclusive; x = no result given; + = active, no number.

SMILES	Platelet DG rel	VLA-4 inh	SENP1 inh	Myeloid diff MLP	Myeloid diff	GFP autofluor
Cc1ccc(NC(=O)Cn2cnc([N+](=O)[O-])c2)cc1C	n	n	n	n	x	x
CCCCC(O)(CCCC)C(=O)N/N=C(\C)c1ccc(Cl)cc1	n	n	n	n	n	n
COc1ccccc1CNC(=O)CN(c1ccc(C)cc1)S(=O)(=O)c1c(C)noc1C	n	n	n	n	x	x
OCCCNc1cc(-c2ccnc(Nc3cccc(Cl)c3)n2)ccn1	n	n	n	n	n	n
C/C(=N/NC(=O)CN(c1ccccc1)S(=O)(=O)c1ccccc1)c1ccccc1O	n	n	n	n	n	n
CCOc1ccc(N2C(=O)CC(NCCNc3ccc([N+](=O)[O-])cn3)C2=O)cc1 (stereo not given)	n	n	n	n	x	x
CN=C(NC)SC1CC(=O)N(c2ccccc2)C1=O (stereo not given)	n	n	n	n	n	n
Cc1ccc(OCCNC(=O)c2cccc(C)c2)cc1	n	n	n	x	x	x
CC(C)C(=O)Nc1cccc(S(=O)(=O)c2cccc(NC(=O)C(C)C)c2)c1	n	n	n	n	n	n
CCCn1c(NC(=O)CCS(=O)(=O)c2ccc(C)cc2)nc2ccccc21	n	n	n	+	n	27.4
Cn1c(=O)c2cc(S(=O)(=O)NCCC(=O)NCCC3=CCCCC3)ccc2n(C)c1=O	n	n	n	+	n	n
CC1(C)Cc2c(sc3nc4n(c(=N)c23)CCC4)CO1	n	n	n	n	n	n
COCCCNC(=O)C1CCC(=O)N(c2ccc3c(c2)OCO3)C1c1ccc(OC)cc1 (stereo not given)	n	n	n	n	n	n
O=C(NCc1ccco1)c1cc(S(=O)(=O)N2CCCc3ccccc32)ccc1Cl	n	n	n	n	x	x
CCN1CCN(C(=S)NC(=O)c2cccc(Br)c2)CC1	x	n	n	n	x	x
O=C(OC1CCCC1)c1ccc(Cl)cc1Cl	x	x	n	n	x	x
COc1ccc(NC(=O)/C(=C\c2ccco2)NC(=O)c2ccco2)cc1	n	n	n	n	n	n
Cc1nonc1OCCNCc1c(C(=O)N2CCCCCCC2)nc2ccc(Cl)cn12	n	n	n	n	x	x
Cc1cc(NC2CCCCC2)nc2ccccc12	n	n	n	n	x	x
CCOC(=O)/C(C#N)=C/c1cc2ccc(C)cc2nc1Cl	n	n	n	u	x	x
O=C1c2ccccc2NC(c2ccc(F)cc2)N1Cc1ccco1 (stereo not given)	n	n	n	n	n	n
COc1cccc(C(=O)NCC(=O)N2CCC3(CC2)NCCc2[nH]cnc23)c1	n	n	n	n	x	x
CC/C(C)=N/Nc1ccc(S(=O)(=O)N2CCCC2)cc1[N+](=O)[O-]	n	n	n	+	n	n
O=[N+]([O-])c1cccc(/C=C/c2nc(C=Nc3ccc4ccccc4c3)c(O)o2)c1	x	n	n	+	n	5.7
CC1CCCCC1NC(=O)C(=O)NCC1CCCO1 (stereo not given)	n	n	n	n	n	n
SMILES	Platelet DG rel	VLA-4 inh	SENP1 inh	Myeloid diff MLP	Myeloid diff	GFP autofluor
COCCOC(=O)c1c(C)oc2ccc(NS(=O)(=O)c3cccs3)cc12	n	n	n	x	x	x
CC1=C(C(=O)N2CCCCCC2)CC(CC(=O)NC2CCCCC2)C(=O)N1Cc1ccc(C(C)(C)C)cc1 (stereo not given)	x	x	n	n	x	x
O=C(N[C@@H]1C/C=C\C[C@@H](CC(=O)N(CCO)Cc2ccccc2)C(=O)NCCOC1=O)OCC1c2ccccc2-c2ccccc21	x	n	n	n	x	x
CSc1ccccc1C(=O)C1CCCN(C(=O)c2cncs2)C1 (stereo not given)	n	n	n	n	x	x
Cc1ccccc1NS(=O)(=O)c1ccc(C(=O)N2CCCCCCC2)cc1	n	n	n	n	x	x
Cc1ccc(S(=O)(=O)N2CCN(C(=O)CN3CCN(c4ccc(O)cc4)CC3)CC2)cc1	x	x	n	+	n	n
COc1ccc(CNC(=O)c2cccc3c(-c4cccnc4)coc23)cc1OC	x	x	n	n	n	n
CCC1CCCCN1c1nc(-c2ccncc2)nc2ccccc12 (stereo not given)	n	n	n	n	x	x
CC(=O)c1sc(NC(=O)CS(=O)(=O)c2ccc(F)cc2)nc1C	n	n	n	n	x	x
COc1ccc2oc(C(=O)Nc3nc(-c4ccccn4)cs3)c(C)c2c1	n	n	n	n	x	x
CCC[C@H]1CC(=O)C=C(c2ccc(OC)cc2)ON1C(=O)OC(C)(C)C	x	x	n	n	n	n
O=C(N/N=C\CCc1ccccc1)c1ccco1	n	n	n	n	n	n
O=C1c2ccccc2C(=O)C1Cc1cccc2ccccc12	n	n	n	n	n	n
CC(=O)Nc1ccc(CC(=O)NCCC(c2ccccc2)c2ccccc2)cc1	n	n	n	+	n	n
CCCCCC(=O)N1C[C@@H](n2cc(COC(=O)c3ccccc3)nn2)[C@H](O)C[C@@H]1c1ccc(OC)cc1	x	x	n	n	x	x
Cc1cc(Cl)ccc1NC(=O)CN1C(=O)C(=O)N(C2CCCC2)C1=O	x	n	n	n	x	x
CCCCCC(=O)N1C[C@@H](O)[C@H](n2cc(COC(=O)c3ccccc3)nn2)C[C@@H]1c1ccc(OC)cc1	x	x	n	n	n	n
CC1CCN(Cc2ccc(-c3nnn(CC(=O)Nc4ccccc4Cl)n3)cc2)CC1	n	n	n	+	n	n
CCn1c(-c2ccccc2Cl)nn(CC(=O)Nc2cc(Cl)ccc2Cl)c1=S	n	n	n	n	n	n
COc1cccc(NC(=O)C2CC(=O)N(C)C(=Nc3cccc(F)c3)S2)c1 (stereo not given)	n	n	n	n	n	n
Cc1ccc([C@H]2C[C@@H](O)[C@H](n3cc(-c4ccc(F)cc4)nn3)CN2C(=O)c2cccs2)cc1	x	x	n	n	x	x
CC(C)C/C(O)=C/c1nc2cc(Cl)ccc2oc1=O	n	n	n	n	n	n
C[n+]1c2n(c3ccccc31)N=C(c1cc(C(C)(C)C)c(O)c(C(C)(C)C)c1)CS2	n	n	n	+	n	n
CCCn1c(NC(=O)CCNC(=O)c2ccccc2Cl)nc2ccccc21	x	n	n	n	x	x
CCN(C[C@H]1N[C@@](CC)(C(=O)OC)[C@H]2C(=O)N(Cc3ccccc3)C(=O)[C@@H]12)C(=O)Nc1ccc(C(F)(F)F)cc1	x	n	n	n	x	x
SMILES	Platelet DG rel	VLA-4 inh	SENP1 inh	Myeloid diff MLP	Myeloid diff	GFP autofluor
Cc1nc(SC2CC(=O)N(c3ccccc3)C2=O)n[nH]1 (stereo not given)	n	n	n	n	x	x
O=C1COc2ccc(N3C(=O)C=CC3=O)cc2N1	n	n	x	x	x	x
CCNC(=O)C1(C)CCCN(Cc2csc(-c3ccccc3)n2)C1 (stereo not given)	x	x	n	n	x	x
COc1ccc(CCNC(=O)CCn2c(SCC(=O)N3CCCC3)nc3ccccc3c2=O)cc1OC	n	n	n	n	x	x
O=C(Nc1ccc(Cn2ccnc2)cc1)c1cccc(C(F)(F)F)c1	n	n	n	n	x	x
O=C(Nc1nccs1)c1ccc(-c2ccc([N+](=O)[O-])cc2)o1	n	n	n	+	n	n
Cc1cccn2cc(COc3ccc(-c4ccccc4)cc3)nc12	n	x	n	+	+	n
Cc1ccc(NC(=S)/C(=C(\[O-])c2ccc(C)c([N+](=O)[O-])c2)[n+]2ccccc2)cc1C	n	n	x	x	x	x
Cc1cc(OCC[N+]2(C)CCCCC2)nc2ccccc12	n	n	n	n	n	n
O=C1C2C(C(=O)N1CC1CCCO1)C1C=CC2C12CC2 (stereo not given)	n	n	n	x	n	n
